TAAR1 antagonist: antagonists of human TAAR1; inhibition, % at 3 µM; 360,000 tested, 1.5% active; CHO RD-HGA16 TAAR1, Fluo-8 calcium fluorescence, antagonist; Q96RJ0; AID 624466;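 active = inhibition above a per-plate cutoff, the mean inhibition of test compounds on that plate plus 3 SD, cut at about 49% in these data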;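 also: 0% = DMSO plus EC80 beta-PEA response and 100% = DMSO alone without agonist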
Target sequence (Q96RJ0 whole entry, looked up): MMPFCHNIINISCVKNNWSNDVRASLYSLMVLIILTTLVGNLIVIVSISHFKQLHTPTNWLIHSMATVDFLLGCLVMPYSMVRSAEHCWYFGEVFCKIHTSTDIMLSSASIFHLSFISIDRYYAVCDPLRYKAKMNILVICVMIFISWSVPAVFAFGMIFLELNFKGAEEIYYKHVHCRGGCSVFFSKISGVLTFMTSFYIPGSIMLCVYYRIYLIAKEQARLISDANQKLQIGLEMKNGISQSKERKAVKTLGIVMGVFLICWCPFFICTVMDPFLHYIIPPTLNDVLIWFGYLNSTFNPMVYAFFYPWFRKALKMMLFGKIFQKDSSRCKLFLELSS
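Assay system: CHO-derived RD-HGA16 cells stably expressing human TAAR1 plus Gα16. Timing: 140 s kinetic read after compound, 140 s after agonist. Technique: kinetic Fluo-8 calcium fluorescence measurement. Measure: % inhibition of agonist calcium response.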
NS3 helicase inh: inhibitors of Hepatitis C virus NS3 helicase. NS3 helicase DNA unwinding, Cy5 molecular beacon fluorescence. inhibition, % at 10.9 µM. 290,000 tested, 0.56% active;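 active = inhibition above the mean of all tested compounds plus 3 SD, set per campaign, cut at about 35% in these data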;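 also: 0% = DMSO wells and 100% = thioflavine S control wells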
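Compound dosing – single dose, 10.9 µM nominal final, DMSO 0.8% final · System – NS3 helicase fragment of HCV · Buffer or medium – MOPS pH 6.5, MgCl2, DTT, Tween20, BSA · Signal – Cy5 beacon fluorescence read at start and 1 h · Also added – annealed dual-labelled DNA beacon duplex, ATP-started · Schedule – 1 h at 25 °C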
TAAR1 ag: human TAAR1 agonism; CHO RD-HGA16 TAAR1, Fluo-8 calcium fluorescence; vehicle wells 0%, saturating PEA agonist 100%; activation, % at 3 µM; 360,000 tested, 0.99% active; AID 624467; Q96RJ0;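 active = activation above the mean activation of all test compounds in the run plus 3 SD, cut at about 38% in these data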
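Benchmarks: low control DMSO, high control PEA (EC100); System: CHO RD-HGA16 cells carrying human TAAR1 plus Gα16; Detection: Fluo-8 fluorescence, 5 s baseline then 140 s kinetic read; Schedule: 17-24 h plating, Fluo-8 75 min 37 °C, 30 min RT; Read-out basis: % activation from peak over basal fluorescence ratio, DMSO-to-PEA scaled.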
rCAG RNA binder: binds r(CAG) RNA repeats; r(CAG) RNA repeat, TO-PRO-1 dye displacement fluorescence; inhibition, % at 3 µM; 370,000 tested, 1.3% active;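 active = inhibition above the plate cutoff, the mean of all test compounds on that plate plus 3 SD, cut at about 35% in these data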;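 also: 0% = DMSO alone and 100% = 100 µM mitoxantrone as full dye displacement; higher means more dye released from RNA so lower well fluorescence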
HCV core dimer: HCV core protein dimerization inhibition. TR-FRET GST/Flag-core106 dimerization, 1536-well. inhibition, % at 5 µM. 300,000 tested, 0.33% active;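 active = inhibition above the mean of all tested compounds plus 3 SD, set per screening campaign, cut at about 45% in these data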
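System – GST-tagged and Flag-tagged HCV core protein residues 1-106 · Repeats – one well for each compound · Technique – TR-FRET 671 and 617 nm emission · Doses – one concentration, 5 µM, in 0.5% DMSO · Times – 4 h, 22.5 °C incubation · Also added – Eu donor and XL665 acceptor anti-tag antibodies · Measure – percent inhibition of core106 dimerization signal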
* marks the source's active call; other numbers are inactive results; / = no result shown. Hits are enriched below; roughly 3.7% of the tested compounds scored in any of these assays.

SMILES	TAAR1 antagonist	NS3 helicase inh	TAAR1 ag	rCAG RNA binder	HCV core dimer
COc1ccc(NC(=O)NN2CCOCC2)cc1OC	63.2*	-3.4	5.8	-3.8	-1.4
CCOC(=O)C1CCCN(C(=S)Nc2ccc(Nc3ccccc3)cc2)C1 (stereo not drawn)	41.9	-77.9	43.7*	1.6	-3.2
CCCC1=NN2C(=N)/C(=C\c3ccc(SCc4ccco4)o3)C(=O)N=C2S1	/	25.0	/	/	71.4*
CCCCCCCCN1C(=O)[C@@H](CC(=O)N2CCCCC2)C[C@@]2(C(=O)OC)C1=C[C@H](COCc1ccccc1)O[C@@H]2C	/	/	/	0.5	/
Cc1cccc(OCC(=O)Nc2ccc(C(=O)Nc3ccccc3C(=O)O)cc2)c1C	-40.1	-11.9	-0.6	41.1*	20.9
CCNC(=O)c1cc2c(c(-c3cccc(-c4ccccc4F)c3)n1)[C@H](CCO)N(C(=O)CC)C2	-11.6	/	2.0	-0.1	/
CN(C)c1ccc(NC(=O)CSc2nnc(-c3ccco3)c(-c3ccco3)n2)cc1	-3.6	26.2	-1.5	9.3	38.3
O=C(CSc1nnc(-c2ccc(Cl)cc2)n1-c1ccccc1)Nc1ccc(Oc2ccccc2)cc1	/	/	/	5.3	/
Cn1c(/C(C#N)=C(\O)c2ccc([N+](=O)[O-])cc2)nc2ccccc21	8.3	3.5	5.2	2.6	2.5
C[C@@H]1COc2cc(N3CCCC3)ccc2S(=O)(=O)N1C	/	/	/	2.9	/
CCOC(=O)C1=C(COC(=O)/C=C/c2cccc(F)c2)NC(=O)NC1C (stereo not drawn)	52.2*	/	17.5	-1.6	/
CC(C)Cn1cnc2c(c(-c3ccccc3)c(-c3ccccc3)n2Cc2ccco2)c1=N	-7.9	-39.9	41.9*	15.1	-3.2
CCCc1cc(=O)oc2c3c(cc(OCC(=O)NCc4ccccn4)c12)OC(C)(C)CC3	49.2*	-6.0	2.1	-6.7	0.8
COc1ccc(C(=O)CSc2nnc(-c3ccco3)n2C)cc1	-10.2	6.4	6.7	4.9	-1.6
O=C(CCC(=O)N1CCOCC1)NCCc1ccccc1	62.6*	/	38.9*	1.4	/
CCOC(=O)c1c(-c2ccco2)csc1NC(=O)COC(=O)c1cnccn1	-18.7	/	1.7	30.1	67.2*
C#C[C@]1(O)CC[C@H]2[C@@H]3CCC4=Cc5oncc5C[C@]4(C)[C@H]3CC[C@@]21C	71.1*	/	38.3*	1.3	14.9
C#CCNC(=O)C1=C[C@@H](c2csc3ccccc23)C[C@@H](OCc2ccc(CO)cc2)O1	53.7*	-8.1	20.0	4.7	6.3
CCCC(=O)N1CCC1(C)C(=O)NS(=O)(=O)c1cc(C)ccc1F (stereo not drawn)	-18.8	/	1.0	2.4	/
C#CCNC(=O)C[C@H]1C(=O)N(CC=C)C2=CCCC[C@@]21C(=O)OCC	/	/	/	3.2	/
CCOc1ccc(CN2CCN(Cc3cc4ccccc4[nH]3)CC2CCO)cc1 (stereo not drawn)	38.4	-40.0	41.7*	7.8	/
COC(=O)CSc1nnc(-c2cccs2)o1	/	/	/	-0.8	/
COc1cc(CCN(C(=O)c2cc3ccccc3[nH]2)C(c2ccccn2)c2nc3ccccc3[nH]2)cc(OC)c1 (stereo not drawn)	16.1	/	2.8	9.7	/
O=C1CCCC2=C1C(c1ccc(O)c(O)c1)Nc1ccc3ccccc3c12 (stereo not drawn)	-20.9	/	1.2	11.3	2.2
C=CCN(CC#Cc1ccc(C(F)(F)F)cc1)CC=C	/	/	/	-0.2	/
SMILES	TAAR1 antagonist	NS3 helicase inh	TAAR1 ag	rCAG RNA binder	HCV core dimer
COc1ccccc1CNC(=O)COc1ccccc1C(=O)c1cnn(-c2ccccc2)c1	57.2*	/	5.9	6.0	/
O=C(Nc1scc(-c2ccccc2)c1C(=O)O)c1ccccc1Cl	4.1	26.4	-3.0	19.0	9.9
CC1CCc2c(sc(NC(=O)c3ccc(Cn4cc([N+](=O)[O-])cn4)o3)c2C#N)C1 (stereo not drawn)	10.6	13.1	3.5	30.1	84.7*
O=S(=O)(c1ccccc1)N1CCN(Cc2c(O)ccc3ccccc23)CC1	51.4*	/	6.7	1.4	/
Cc1ccc(NC(=O)N(Cc2ccco2)C(C)c2ccco2)cc1C (stereo not drawn)	-2.8	1.2	-1.1	-1.2	4.4
CCCCCc1c(C)nc(Nc2ccccc2)[nH]c1=O	-1.5	-11.2	38.1*	28.5	-4.1
O=C(c1ccco1)N(CCC(c1ccccc1)c1ccco1)Cc1ccco1 (stereo not drawn)	1.8	14.0	3.1	6.8	52.1*
CCOC(=O)C1=C(COC(=O)/C=C/c2ccc(Cl)cc2)NC(=O)NC1C (stereo not drawn)	38.5	-0.6	6.2	-3.1	5.3
CCC(Oc1ccc2c(=O)c(-c3ccccc3OC)coc2c1)C(=O)OCc1ccccc1 (stereo not drawn)	54.9*	-10.4	-1.3	6.4	7.7
CN(Cc1ccccc1)S(=O)(=O)c1cccc(C(=O)OCc2ccccc2Cl)c1	/	/	/	5.2	/
C[C@H]1CN([C@@H](C)CO)C(=O)c2cccc(NC(=O)Nc3ccc(C(F)(F)F)cc3)c2O[C@H]1CN(C)C	4.9	/	8.5	-5.8	/
COc1ccccc1N(CC(=O)NCCSCc1cccc(C)c1)S(=O)(=O)c1ccccc1	80.0*	-17.1	3.2	-3.2	3.2
Fc1ccc(CN2CCN(c3ncc(Cc4ccccc4)cn3)CC2)c(Cl)c1	-23.2	/	0.7	2.3	/
CCCc1cc(=O)oc2c3c(cc(OCC(=O)NCc4ccncc4)c12)OC(C)(C)CC3	48.9*	-1.6	2.4	-3.4	1.4
CCN(CC(=O)Nc1ccc(NC(C)=O)cc1)C(=O)c1cn(-c2ccccc2)nc1-c1cccs1	64.2*	/	13.2	10.3	/
C=CCn1c(C)cc(C(=O)Cn2ncc(Cl)c(Cl)c2=O)c1C	-15.3	27.8	-0.6	12.1	50.7*
C#CCOc1c(Br)cc(/C=C2/C(=O)ON=C2C)cc1OCC	-25.7	3.8	-2.2	13.8	6.9
COc1ccc(-c2nnc(Nc3nc4c(OC)cccc4s3)o2)c(OC)c1	25.1	0.4	0.9	51.1*	5.3
CS(=O)(=O)N1CCc2cc(-c3csc(NC(=O)Cc4cccs4)n3)ccc21	50.4*	-11.8	14.4	10.0	8.1
Cc1cccc(C)c1NC(=O)C(=O)NCCc1c[nH]c2ccccc12	5.2	-12.7	45.6*	4.7	2.3
COC(=O)[C@]12C[C@H](CC(=O)N3CCC(c4ccccc4)CC3)C(=O)N(Cc3ccc(Cl)cc3Cl)C1=C[C@H](C1CCCC1)O[C@@H]2C	/	/	/	8.6	/
CCC(Sc1nc(C)cc(=O)[nH]1)C(=O)Nc1sc2c(c1C#N)CCCC2 (stereo not drawn)	-32.3	26.5	39.5*	54.9*	4.8
C[C@H]1COc2cc(Br)ccc2S(=O)(=O)N1Cc1cn(Cc2ccc(Cl)cc2)nn1	/	/	/	1.9	/
O=C(CCc1nc(-c2ccccc2F)no1)Nc1ccc(Oc2ccccc2)cc1	53.8*	-11.4	12.3	0.0	3.7
COc1cccc(/C=N/c2sc(Cc3ccccc3)c(C)c2C(N)=O)c1O	8.4	6.6	3.4	37.1*	7.6
CCn1c(C)nc2cc(C(=O)NNC(=O)Nc3ccc(Cl)c(Cl)c3)ccc21	20.4	9.5	40.9*	0.7	-2.2

Assay outcomes deposited in PubChem by The Scripps Research Institute Molecular Screening Center.
